Screening data from PubChem BioAssay.
Hits are enriched below; roughly 0.98% of the tested compounds scored in any of these assays.
PGC1a acetyl inh: modulators of PGC1a acetylation | inhibition, % at 15.6 µM | U2OS PGC1a acetylation, AlphaScreen anti-acetyl-lysine; with virally co-expressed GCN5 acetyltransferase | 0.17% of 350,000 active;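 active means every replicate shows inhibition of at least 40%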
S100A4 MyoIIA: blocks human S100A4 binding to myosin IIA peptide; P26447; S100A4/TAMRA-MyoIIA peptide fluorescence polarization; inhibition, % at 10.7 µM; 0.14% of 360,000 active; AID 652163;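 active means mean inhibition of at least 70% across replicates, with every replicate also reaching that level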
Target sequence (P26447 whole entry, looked up): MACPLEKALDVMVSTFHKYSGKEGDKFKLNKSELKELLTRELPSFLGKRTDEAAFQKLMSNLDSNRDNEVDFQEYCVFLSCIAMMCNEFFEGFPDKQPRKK
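Material: S100A4 monomer (human). Medium: Calcium-containing HEPES buffer, pH 7.2. Probe or stimulus: labelled myosin peptide probe, 5 nM. Compound dosing: one concentration per compound. Timing: polarization read 5 min after assay mix addition, stable 5–60 min. Benchmarks: DMSO as neutral control, TFP as positive control.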
Rtt109 HAT inh: blocks Candida albicans Rtt109/Vps75 acetyltransferase activity; Q5AAJ8; purified Rtt109/Vps75, ThioGlo CoA-SH fluorescence, 4 h; inhibition, % at 34.9 µM; 0.16% of 330,000 active;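 active means inhibition of at least 50% in every replicate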
Target sequence (Q5AAJ8 whole entry, looked up): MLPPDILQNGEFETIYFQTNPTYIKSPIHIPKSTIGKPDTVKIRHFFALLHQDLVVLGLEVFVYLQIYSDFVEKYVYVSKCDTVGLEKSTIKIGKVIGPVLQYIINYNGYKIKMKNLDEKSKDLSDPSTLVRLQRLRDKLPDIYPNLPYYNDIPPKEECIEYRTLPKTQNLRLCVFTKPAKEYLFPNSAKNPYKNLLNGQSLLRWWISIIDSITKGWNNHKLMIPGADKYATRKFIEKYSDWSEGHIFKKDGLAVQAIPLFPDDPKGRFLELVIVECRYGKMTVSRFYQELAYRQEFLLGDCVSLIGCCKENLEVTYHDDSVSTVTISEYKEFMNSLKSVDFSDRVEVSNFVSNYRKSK
C2C12 statin: protects C2C12 myotubes from simvastatin toxicity | 0.78% of 330,000 active | rescue of ATP level, % at 7.49 µM | ATP luminescence, 48 h; scaled: DMSO 0, geranylgeraniol control 100;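 active means mean ATP rescue above about 67%, or every replicate alone reaching that limit, limit read from the data, passing the limit was not always enough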;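 further: myotubes were challenged with 10 µM simvastatin during compound exposure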
ERAP1 HTS inh: ERAP1 (human) enzyme inhibition. Q9NZ08. recombinant ERAP1, Leu-AMC fluorescence, 60 min. inhibition, % at 10.7 µM. 0.15% of 340,000 active;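 active means mean replicate inhibition of at least 30%, or all replicates individually reaching that 30% level; inactive means mean below 30% and not every replicate reaching it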
Numbers stand for hits; n = inactive; x = not tested or not shown; + = active, no number; ! = not confirmed by another sample.

SMILES	PGC1a acetyl inh	S100A4 MyoIIA	Rtt109 HAT inh	C2C12 statin	ERAP1 HTS inh
COCCn1c(N)c(N(Cc2ccccc2)C(=O)C2=COCCO2)c(=O)[nH]c1=O	n	n	n	n	58
CO[C@H]1CN(C)C(=O)c2ccc(NS(=O)(=O)c3ccccc3)cc2OC[C@@H](C)N(Cc2cccnc2)C[C@@H]1C	n	n	x	n	n
N#Cc1cccc(-c2ccc([C@H]3[C@@H](CO)N4CCCCN(C(=O)Nc5ccccc5)C[C@@H]34)cc2)c1	n	n	x	x	n
Cc1ccccc1NC(=O)c1ccc(C)c(S(=O)(=O)Nc2ccccn2)c1	n	n	n	96.7	n
CNC(=O)COC(=O)c1nc(-n2nc(C)cc2C)ccc1Cl	n	x	n	80	x
CN1[C@@H]2Cn3c(ccc(-c4ccccc4)c3=O)[C@H]1[C@@H](C(=O)NCC1CC1)[C@@H]2CO	x	n	x	n	n
C#CCOCCOCCOCCNc1nc(N2CCN(C(=O)CCCCCCCCCCNC(=O)Cn3cc(C[C@@H](C)O)nn3)CC2)nc(N2CCN(C(=O)CCCCCCCCCCNC(=O)[C@@H]([C@H](C)O)n3cc(C)nn3)CC2)n1	x	x	n	105.7	x
CCCCN(CCCC)C(=O)C1CC=CCC1C(=O)O (stereo not drawn)	n	n	n	n	n
CCN(CC)CCn1c(SCC(=O)Nc2cccc(OC)c2)nc2c(sc3ccccc32)c1=O	n	n	n	x	n
C[C@@H]1CN([C@H](C)CO)C(=O)Cc2cc(NC(=O)CCN3CCOCC3)ccc2O[C@H]1CN(C)Cc1ccc2c(c1)OCO2	n	123	x	n	n
Oc1[nH]c2ccccc2c1C=NCC1CCCO1 (stereo not drawn)	n	x	n	121	x
COc1ccc(NC(=O)N(C)C[C@H]2Oc3c(NS(=O)(=O)c4ccccc4)cccc3C(=O)N([C@@H](C)CO)C[C@H]2C)cc1	n	x	x	n	x
CCOC(=O)C(=CNCC(=O)OC)C(=O)OCC	n	x	n	106.8	x
O=C(NC1CCCCC1)c1ccc([N+](=O)[O-])o1	x	x	n	69.4	x
Cc1cccc(OCC(=O)Nc2cc(C)ccc2O)c1	n	x	n	113.3	x
Cc1ccc(S(=O)(=O)N(C)c2ccc(C(=O)O)cc2)cc1	n	x	n	125	x
CC(C)NC(=O)N(C)C[C@H]1Oc2ccc(NC(=O)Nc3ccc(C(F)(F)F)cc3)cc2C(=O)N([C@@H](C)CO)C[C@H]1C	n	n	x	n	n
CCC(=O)N1[C@H](CO)[C@@H]2c3ccccc3N(C(=O)c3ccc4c(c3)OCO4)C[C@@H]21	n	n	x	n	n
Nc1ccc(Nc2ccncc2[N+](=O)[O-])cc1	n	x	50	n	x
COc1ccc(C(=O)Nc2n[nH]c(-c3ccncc3)n2)cc1	n	x	n	107.0	x
Cc1ccc(S(=O)(=O)N2CCCSCC2)cc1	n	x	n	113.9	x
NC(CO)C(=O)NNCc1ccc(O)c(O)c1O (stereo not drawn)	n	n	79.2!	n	n
O=C(OCc1nc2ccccc2s1)c1cnccn1	n	x	n	132.1	x
Cc1cc2nc(/C=C/c3cccnc3)[nH]c2cc1C	66.7	n	n	n	n
O=S(=O)(N[C@@H]1CCCN(Cc2ccc(OCCO)cc2)C1)c1cc(C(F)(F)F)ccc1Cl	n	n	x	x	n
SMILES	PGC1a acetyl inh	S100A4 MyoIIA	Rtt109 HAT inh	C2C12 statin	ERAP1 HTS inh
CN1c2ccc(-c3cccc(F)c3)cc2[C@H]2[C@H](CCN2C(=O)c2ccccc2F)[C@H]1CO	n	89	x	n	n
CCOC(=O)[C@H](Cc1c[nH]c2ccccc12)NC(=O)CN=[N+]=[N-]	n	n	x	x	n
O=C(CSCc1ccc(Cl)cc1)N1CCOCC1	n	n	n	n	n
O=C(Cc1ccccn1)NCC[C@@H]1CC[C@@H](NC(=O)Nc2ccc(C(F)(F)F)cc2)[C@H](CO)O1	n	n	x	n	n
CC(C)NC(=O)CS(=O)(=O)c1ccccc1	n	n	n	112.1	n
CC(C)[C@H](NS(=O)(=O)c1ccccc1)C(=O)OCC(=O)NC(=O)NC1CCCCC1	n	n	n	114	n
O=S(=O)(O)c1cc(O)c2ccc(Nc3ccccc3)cc2c1	n	n	n	n	40.2
CCOC(=O)C1=C(C)C(c2ccccc2O)NC(=O)N1 (stereo not drawn)	n	x	n	86.6	x
COc1ccc(N2COC3c4cccc5cccc(c45)C32)cc1 (stereo not drawn)	n	x	n	87.8	x
CN1CCN(C(=O)C[C@H]2C=C[C@H](NC(=O)c3ccc4c(c3)OCO4)[C@H](CO)O2)CC1	n	n	x	n	n
Cc1cc(Br)ccc1NC(=O)CN(C)C(=O)Cn1c(=O)cnc2ccccc21	n	n	n	n	38
CCCCN1/C(=C/c2ccc3ccccc3[n+]2CC)Sc2ccccc21	n	x	n	x	x
CC(C(=O)O)n1c(C(F)(F)F)nc2ccccc21 (stereo not drawn)	n	x	n	132	x
COc1ccc(C(=O)C(CCC(CNC(C)(C)C)C(=O)c2ccc(OC)cc2)CNC(C)(C)C)cc1 (stereo not drawn)	x	x	61.7	x	x
O=c1c2cccnc2n(-c2ccccc2)n1Cc1c(Cl)cccc1Cl	n	n	n	n	n
CC1CCCC(C)N1CCCNC(=O)c1cc2c(s1)-c1ccccc1OC2 (stereo not drawn)	x	n	n	n	32.1
O=C1c2ccccc2C(=O)c2c1cccc2N1CCCC1	n	n	n	x	n
O=C(C1CCC1)N1C[C@@H]2N[C@H](C1)C2c1ccc(/C=C/c2ccccc2)cc1 (stereo partly drawn)	n	n	x	x	n
COC(=O)[C@@]12CCCCN1[C@H](c1ccc(-c3cccc(Cl)c3)c(OC)c1)[C@@H]1C(=O)N(C)C(=O)[C@@H]12	n	n	n	137	n
Nc1ccc(C(=O)Nc2ccc3cc(S(=O)(=O)O)ccc3c2)cc1	n	n	n	93.3	n
CC(c1nc2ccccc2c(=O)[nH]1)N1CCN(C)CC1 (stereo not drawn)	n	x	n	117.0	x
O=[N+]([O-])c1cc(-c2ncccn2)c([N+](=O)[O-])s1	61	n	n	n	n
Nc1ncnc2[nH]c(=S)[nH]c12	n	n	n	n	n
COc1ccc(S(=O)(=O)Nc2cccc3c2O[C@H](CN(C)S(C)(=O)=O)[C@H](C)CN([C@@H](C)CO)C3=O)cc1	n	n	x	x	n
O=C(C[C@H]1C[C@H]2c3cc(NC(=O)Cc4ccncc4)ccc3O[C@H]2[C@H](CO)O1)NCc1ccccn1	n	96	x	n	x
Cc1cc(-n2c(C)cc(C(=O)COC(=O)CN=C3NS(=O)(=O)c4ccccc43)c2C)no1	n	x	n	x	x
Cc1cc(=O)[nH]c(SCC(=O)Nc2c(C)n(C)n(-c3ccccc3)c2=O)n1	n	n	n	n	n
CCCSc1nc2c(cnn2-c2ccc(C)c(C)c2)c(=O)[nH]1	n	n	n	n	n
